# Experimental data: PMC5741288 (Pain Reports, 2016)
# Marks after values point to notes of the source that are not given here.
# Assay: Treatment-emergent adverse events, tolerability
# Type: in vivo, healthy men
# Procedure, shortened: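 Healthy men received single oral tablet doses (part 1: 1–225 mg; part 2: 10, 50 mg) or placebo under double-blind randomisation. Treatment-emergent adverse events were recorded along with clinical laboratory tests, ECG, oral temperature, vital signs and physical examinations, through follow-up.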
smiles,measurement,setting,value
"CC(C)(O)c1ccccc1-c1ccc2[nH]c(/C=C/c3ccc(C(F)(F)F)cc3)nc2c1 [JNJ-39439335, trans-2-(2-{2-[2-(4-Trifluoromethyl-phenyl)-vinyl]-1H-benzimidazol-5-yl}-phenyl)-propan-2-ol]",TEAE Burning sensation,"part 1, 30 mg (N = 5)",0 n (%)
same,TEAE Chills,"part 1, 30 mg (N = 5)",0 n (%)
same,TEAE Dizziness,"part 1, 30 mg (N = 5)",1 (20) n (%)
same,TEAE Dizziness postural,"part 1, 30 mg (N = 5)",0 n (%)
same,TEAE Dysgeusia,"part 1, 30 mg (N = 5)",1 (20) n (%)
same,TEAE Fatigue,"part 1, 30 mg (N = 5)",0 n (%)
same,TEAE Feeling cold,"part 1, 30 mg (N = 5)",5 (100) n (%)
same,TEAE Feeling hot,"part 1, 30 mg (N = 5)",4 (80) n (%)
same,TEAE Headache,"part 1, 30 mg (N = 5)",0 n (%)
same,TEAE Hematoma,"part 1, 30 mg (N = 5)",0 n (%)
same,TEAE Hyperhidrosis,"part 1, 30 mg (N = 5)",0 n (%)
same,TEAE Hypoesthesia,"part 1, 30 mg (N = 5)",0 n (%)
same,TEAE Hypogeusia,"part 1, 30 mg (N = 5)",0 n (%)
same,TEAE Nausea,"part 1, 30 mg (N = 5)",0 n (%)
same,TEAE Orthostatic hypotension,"part 1, 30 mg (N = 5)",1 (20) n (%)
same,TEAE Paresthesia,"part 1, 30 mg (N = 5)",0 n (%)
same,TEAE Pruritus,"part 1, 30 mg (N = 5)",0 n (%)
same,TEAE Pyrexia,"part 1, 30 mg (N = 5)",3 (60) n (%)
same,TEAE Rhinitis,"part 1, 30 mg (N = 5)",0 n (%)
same,TEAE Thermal burn,"part 1, 30 mg (N = 5)",1 (20) n (%)
same,TEAE Thermohypoesthesia,"part 1, 30 mg (N = 5)",3 (60) n (%)
same,Total no. participants with AEs,"part 1, 30 mg (N = 5)",5 (100) n (%)
same,TEAE Agusia,"part 1, 60 mg (N = 6)",0 n (%)
same,TEAE Back pain,"part 1, 60 mg (N = 6)",0 n (%)
same,TEAE Burning sensation,"part 1, 60 mg (N = 6)",0 n (%)
same,TEAE Chills,"part 1, 60 mg (N = 6)",0 n (%)
same,TEAE Dizziness,"part 1, 60 mg (N = 6)",0 n (%)
same,TEAE Dizziness postural,"part 1, 60 mg (N = 6)",0 n (%)
same,TEAE Dysgeusia,"part 1, 60 mg (N = 6)",1 (17) n (%)
same,TEAE Fatigue,"part 1, 60 mg (N = 6)",0 n (%)
same,TEAE Feeling cold,"part 1, 60 mg (N = 6)",4 (67) n (%)
same,TEAE Feeling hot,"part 1, 60 mg (N = 6)",1 (17) n (%)
same,TEAE Headache,"part 1, 60 mg (N = 6)",0 n (%)
same,TEAE Hematoma,"part 1, 60 mg (N = 6)",0 n (%)
same,TEAE Hyperhidrosis,"part 1, 60 mg (N = 6)",0 n (%)
same,TEAE Hypoesthesia,"part 1, 60 mg (N = 6)",1 (17) n (%)
same,TEAE Hypogeusia,"part 1, 60 mg (N = 6)",0 n (%)
same,TEAE Nausea,"part 1, 60 mg (N = 6)",1 (17) n (%)
same,TEAE Paresthesia,"part 1, 60 mg (N = 6)",0 n (%)
same,TEAE Pruritus,"part 1, 60 mg (N = 6)",0 n (%)
same,TEAE Pyrexia,"part 1, 60 mg (N = 6)",4 (67) n (%)
same,TEAE Rhinitis,"part 1, 60 mg (N = 6)",0 n (%)
same,TEAE Thermal burn,"part 1, 60 mg (N = 6)",0 n (%)
same,TEAE Thermohypoesthesia,"part 1, 60 mg (N = 6)",1 (17) n (%)
same,Total no. participants with AEs,"part 1, 60 mg (N = 6)",6 (100) n (%)
same,TEAE Agusia,"part 1, 120 mg (N = 6)",0 n (%)
same,TEAE Back pain,"part 1, 120 mg (N = 6)",0 n (%)
same,TEAE Burning sensation,"part 1, 120 mg (N = 6)",0 n (%)
same,TEAE Chills,"part 1, 120 mg (N = 6)",1 (17) n (%)
same,TEAE Dizziness,"part 1, 120 mg (N = 6)",1 (17) n (%)
same,TEAE Dizziness postural,"part 1, 120 mg (N = 6)",1 (17) n (%)
same,TEAE Dysgeusia,"part 1, 120 mg (N = 6)",0 n (%)
same,TEAE Fatigue,"part 1, 120 mg (N = 6)",1 (17) n (%)
same,TEAE Feeling cold,"part 1, 120 mg (N = 6)",1 (17) n (%)
same,TEAE Feeling hot,"part 1, 120 mg (N = 6)",1 (17) n (%)
same,TEAE Headache,"part 1, 120 mg (N = 6)",1 (17) n (%)
same,TEAE Hematoma,"part 1, 120 mg (N = 6)",1 (17) n (%)
same,TEAE Hyperhidrosis,"part 1, 120 mg (N = 6)",0 n (%)
same,TEAE Hypoesthesia,"part 1, 120 mg (N = 6)",1 (17) n (%)
same,TEAE Hypogeusia,"part 1, 120 mg (N = 6)",0 n (%)
same,TEAE Nausea,"part 1, 120 mg (N = 6)",1 (17) n (%)
same,TEAE Orthostatic hypotension,"part 1, 120 mg (N = 6)",0^a n (%)
same,TEAE Paresthesia,"part 1, 120 mg (N = 6)",0 n (%)
same,TEAE Pruritus,"part 1, 120 mg (N = 6)",1 (17) n (%)
same,TEAE Pyrexia,"part 1, 120 mg (N = 6)",4 (67) n (%)
same,TEAE Rhinitis,"part 1, 120 mg (N = 6)",0 n (%)
same,TEAE Thermal burn,"part 1, 120 mg (N = 6)",0 n (%)
same,TEAE Thermohypoesthesia,"part 1, 120 mg (N = 6)",4 (67) n (%)
same,Total no. participants with AEs,"part 1, 120 mg (N = 6)",6 (100) n (%)
same,TEAE Agusia,"part 1, 225 mg (N = 6)",2 (33) n (%)
same,TEAE Back pain,"part 1, 225 mg (N = 6)",0 n (%)
same,TEAE Burning sensation,"part 1, 225 mg (N = 6)",5 (83) n (%)
same,TEAE Chills,"part 1, 225 mg (N = 6)",1 (17) n (%)
same,TEAE Dizziness,"part 1, 225 mg (N = 6)",1 (17) n (%)
same,TEAE Dizziness postural,"part 1, 225 mg (N = 6)",0 n (%)
same,TEAE Dysgeusia,"part 1, 225 mg (N = 6)",0 n (%)
same,TEAE Fatigue,"part 1, 225 mg (N = 6)",0 n (%)
same,TEAE Feeling cold,"part 1, 225 mg (N = 6)",2 (33) n (%)
same,TEAE Feeling hot,"part 1, 225 mg (N = 6)",5 (83) n (%)
same,TEAE Headache,"part 1, 225 mg (N = 6)",2 (33) n (%)
same,TEAE Hematoma,"part 1, 225 mg (N = 6)",0 n (%)
same,TEAE Hyperhidrosis,"part 1, 225 mg (N = 6)",1 (17) n (%)
same,TEAE Hypoesthesia,"part 1, 225 mg (N = 6)",0 n (%)
same,TEAE Hypogeusia,"part 1, 225 mg (N = 6)",0 n (%)
same,TEAE Nausea,"part 1, 225 mg (N = 6)",0 n (%)
same,TEAE Orthostatic hypotension,"part 1, 225 mg (N = 6)",1 (17) n (%)
same,TEAE Paresthesia,"part 1, 225 mg (N = 6)",3 (50) n (%)
same,TEAE Pruritus,"part 1, 225 mg (N = 6)",1 (17) n (%)
same,TEAE Pyrexia,"part 1, 225 mg (N = 6)",3 (50) n (%)
same,TEAE Rhinitis,"part 1, 225 mg (N = 6)",0 n (%)
same,TEAE Thermal burn,"part 1, 225 mg (N = 6)",3 (50) n (%)
same,TEAE Thermohypoesthesia,"part 1, 225 mg (N = 6)",5 (83) n (%)
same,Total no. participants with AEs,"part 1, 225 mg (N = 6)",6 (100) n (%)
same,Participants with burning feeling (not physical burn),"part 1, 225-mg dose group",5 participants
same,Participants reporting at least 1 TEAE,"part 1, of 59 participants receiving JNJ-39439335",50 (85%) n (%)
same,Participants with minor or first-degree burns,"part 1, of the 89 participants who received JNJ-39439335 or placebo",4 participants
same,"Thermohypoesthesia, participants","part 1, participants receiving JNJ-39439335",23 (39%) n (%)
same,"Thermohypoesthesia, participants",part 2,70%
same,TEAE Disturbance in attention,"part 2, 10 mg (N = 19)",1 (5) n (%)
same,TEAE Dizziness,"part 2, 10 mg (N = 19)",0 n (%)
same,TEAE Dizziness postural,"part 2, 10 mg (N = 19)",0 n (%)
same,TEAE Dysgeusia,"part 2, 10 mg (N = 19)",4 (21) n (%)
same,TEAE Feeling cold,"part 2, 10 mg (N = 19)",9 (47) n (%)
same,TEAE Feeling hot,"part 2, 10 mg (N = 19)",6 (32) n (%)
same,TEAE Headache,"part 2, 10 mg (N = 19)",3 (16) n (%)
same,TEAE Hyperhidrosis,"part 2, 10 mg (N = 19)",2 (11) n (%)
same,TEAE Oropharyngeal pain,"part 2, 10 mg (N = 19)",1 (5) n (%)
same,TEAE Paresthesia,"part 2, 10 mg (N = 19)",7 (37) n (%)
same,TEAE Pyrexia,"part 2, 10 mg (N = 19)",8 (42) n (%)
same,TEAE Thermal burn,"part 2, 10 mg (N = 19)",0 n (%)
same,TEAE Thermohypoesthesia,"part 2, 10 mg (N = 19)",9 (47) n (%)
same,Total no. participants with AEs,"part 2, 10 mg (N = 19)",17 (89) n (%)
same,TEAE Disturbance in attention,"part 2, 50 mg (N = 20)",2 (10) n (%)
same,TEAE Dizziness,"part 2, 50 mg (N = 20)",2 (10) n (%)
same,TEAE Dizziness postural,"part 2, 50 mg (N = 20)",1 (5) n (%)
same,TEAE Dysgeusia,"part 2, 50 mg (N = 20)",5 (25) n (%)
same,TEAE Feeling cold,"part 2, 50 mg (N = 20)",9 (45) n (%)
same,TEAE Feeling hot,"part 2, 50 mg (N = 20)",8 (40) n (%)
same,TEAE Headache,"part 2, 50 mg (N = 20)",3 (15) n (%)
same,TEAE Hyperhidrosis,"part 2, 50 mg (N = 20)",2 (10) n (%)
same,TEAE Oropharyngeal pain,"part 2, 50 mg (N = 20)",1 (5) n (%)
same,TEAE Paresthesia,"part 2, 50 mg (N = 20)",9 (45) n (%)
same,TEAE Pyrexia,"part 2, 50 mg (N = 20)",11 (55) n (%)
same,TEAE Thermal burn,"part 2, 50 mg (N = 20)",2 (10) n (%)
same,TEAE Thermohypoesthesia,"part 2, 50 mg (N = 20)",12 (60) n (%)
same,Total no. participants with AEs,"part 2, 50 mg (N = 20)",19 (95) n (%)
same,Participants with minor burns of the mouth,"part 2, 50-mg dose",2 participants
same,TEAE Disturbance in attention,"part 2, Total (N = 20)",2 (10) n (%)
same,TEAE Dizziness,"part 2, Total (N = 20)",2 (10) n (%)
same,TEAE Dizziness postural,"part 2, Total (N = 20)",2 (10) n (%)
same,TEAE Dysgeusia,"part 2, Total (N = 20)",7 (35) n (%)
same,TEAE Feeling cold,"part 2, Total (N = 20)",13 (65) n (%)
same,TEAE Feeling hot,"part 2, Total (N = 20)",11 (55) n (%)
same,TEAE Headache,"part 2, Total (N = 20)",5 (25) n (%)
same,TEAE Hyperhidrosis,"part 2, Total (N = 20)",4 (20) n (%)
same,TEAE Oropharyngeal pain,"part 2, Total (N = 20)",2 (10) n (%)
same,TEAE Paresthesia,"part 2, Total (N = 20)",11 (55) n (%)
same,TEAE Pyrexia,"part 2, Total (N = 20)",12 (60) n (%)
same,TEAE Thermal burn,"part 2, Total (N = 20)",2 (10) n (%)
same,TEAE Thermohypoesthesia,"part 2, Total (N = 20)",14 (70) n (%)
same,Total no. participants with AEs,"part 2, Total (N = 20)",20 (100) n (%)
same,Severe adverse events / withdrawals because of an adverse event,parts 1 and 2,no severe adverse events reported
same,Tolerability,single oral doses up to 225 mg,well tolerated
